Data as given in ChEMBL document CHEMBL1125181, “Naphthosultam derivatives: a new class of potent and selective 5-HT2 antagonists” (J Med Chem, 1991).

Experiments:
[1] = target: Serotonin 2 (5-HT2) receptor (Rattus norvegicus, UniProt P30994+P08909+P14842); assay: The concentration required to inhibit [3H]ketanserin binding to 5-hydroxytryptamine 2 receptor in rat brain membranes (in vitro); format: cell membranes
Method in brief: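 Male Sprague-Dawley rat cortical membranes (0.15 mg/mL protein) in Tris-HCl pH 7.6 with BSA 2 mg/mL. Incubated 15 min at 37 °C with compound and [3H]ketanserin (final 0.4 nM). Nonspecific binding from 10⁻⁶ M methysergide. Filtration and scintillation counting. IC50 by nonlinear regression; mean of at least 2 runs, 6 concentrations in triplicate.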

[2] = target: T1, Adrenergic receptor alpha-1 (Rattus norvegicus, UniProt P15823+P23944+P43140); assay: The concentration required to inhibit 3[H]prazosin binding to Alpha-1 adrenergic receptor in rat brain membranes was measured (in vitro); format: cell membranes
T1 sequence (P15823 whole entry): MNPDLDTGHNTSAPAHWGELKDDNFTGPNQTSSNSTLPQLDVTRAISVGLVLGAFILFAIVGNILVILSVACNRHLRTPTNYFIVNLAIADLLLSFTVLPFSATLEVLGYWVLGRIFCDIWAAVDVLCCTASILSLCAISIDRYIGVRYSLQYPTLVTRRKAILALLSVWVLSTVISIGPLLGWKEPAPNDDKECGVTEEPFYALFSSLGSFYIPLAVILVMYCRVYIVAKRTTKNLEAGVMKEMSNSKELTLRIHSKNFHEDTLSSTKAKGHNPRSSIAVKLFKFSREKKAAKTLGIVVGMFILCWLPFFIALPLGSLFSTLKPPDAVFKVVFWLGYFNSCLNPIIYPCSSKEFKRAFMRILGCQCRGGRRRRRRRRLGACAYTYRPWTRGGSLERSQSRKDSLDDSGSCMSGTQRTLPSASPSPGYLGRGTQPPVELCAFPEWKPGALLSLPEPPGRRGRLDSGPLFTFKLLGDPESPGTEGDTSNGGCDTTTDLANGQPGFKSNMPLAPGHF
T1 sequence (P23944 whole entry): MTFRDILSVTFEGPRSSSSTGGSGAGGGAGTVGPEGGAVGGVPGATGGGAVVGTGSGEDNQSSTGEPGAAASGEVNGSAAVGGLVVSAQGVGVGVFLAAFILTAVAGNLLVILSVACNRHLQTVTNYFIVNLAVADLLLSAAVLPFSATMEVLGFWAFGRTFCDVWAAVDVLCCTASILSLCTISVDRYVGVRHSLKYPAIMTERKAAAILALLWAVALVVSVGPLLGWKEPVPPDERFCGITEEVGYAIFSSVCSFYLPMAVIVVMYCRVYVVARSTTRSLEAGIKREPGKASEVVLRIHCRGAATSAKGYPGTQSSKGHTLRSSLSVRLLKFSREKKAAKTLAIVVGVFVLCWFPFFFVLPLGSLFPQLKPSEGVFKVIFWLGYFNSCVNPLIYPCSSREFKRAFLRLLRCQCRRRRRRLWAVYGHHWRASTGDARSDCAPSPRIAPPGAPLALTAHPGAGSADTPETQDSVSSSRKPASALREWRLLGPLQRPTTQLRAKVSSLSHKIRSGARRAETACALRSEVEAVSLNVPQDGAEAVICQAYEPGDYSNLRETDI
T1 sequence (P43140 whole entry): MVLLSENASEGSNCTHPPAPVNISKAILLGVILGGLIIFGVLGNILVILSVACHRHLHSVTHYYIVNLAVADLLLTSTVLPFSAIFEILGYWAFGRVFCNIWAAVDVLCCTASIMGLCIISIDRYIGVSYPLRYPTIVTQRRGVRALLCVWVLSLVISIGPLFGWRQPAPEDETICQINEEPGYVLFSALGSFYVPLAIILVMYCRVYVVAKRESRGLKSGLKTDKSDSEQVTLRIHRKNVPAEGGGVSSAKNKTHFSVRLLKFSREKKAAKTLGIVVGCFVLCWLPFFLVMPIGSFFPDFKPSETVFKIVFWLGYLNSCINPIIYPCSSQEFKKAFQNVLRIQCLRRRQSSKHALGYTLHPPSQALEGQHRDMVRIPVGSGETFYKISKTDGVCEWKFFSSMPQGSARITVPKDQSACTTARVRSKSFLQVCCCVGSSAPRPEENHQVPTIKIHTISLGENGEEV
Method in brief: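 Male Sprague-Dawley rat cerebrocortical membranes (0.15 mg/mL protein) in Tris-HCl pH 7.6 with BSA 2 mg/mL. Incubated 40 min at 25 °C with compound and [3H]prazosin (final 0.065 nM). Nonspecific binding from 10⁻⁶ M phentolamine. Filtration and scintillation counting. IC50 values are the mean of at least 2 runs, each with 6 concentrations in triplicate.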

D(2) dopamine receptor [3] = target: T2, D(2) dopamine receptor (Rattus norvegicus, UniProt P61169); assay: The concentration required to inhibit [3H]spiperone binding to dopamine receptor D2 in rat brain membranes (in vitro); format: cell membranes
T2 sequence (P61169 whole entry): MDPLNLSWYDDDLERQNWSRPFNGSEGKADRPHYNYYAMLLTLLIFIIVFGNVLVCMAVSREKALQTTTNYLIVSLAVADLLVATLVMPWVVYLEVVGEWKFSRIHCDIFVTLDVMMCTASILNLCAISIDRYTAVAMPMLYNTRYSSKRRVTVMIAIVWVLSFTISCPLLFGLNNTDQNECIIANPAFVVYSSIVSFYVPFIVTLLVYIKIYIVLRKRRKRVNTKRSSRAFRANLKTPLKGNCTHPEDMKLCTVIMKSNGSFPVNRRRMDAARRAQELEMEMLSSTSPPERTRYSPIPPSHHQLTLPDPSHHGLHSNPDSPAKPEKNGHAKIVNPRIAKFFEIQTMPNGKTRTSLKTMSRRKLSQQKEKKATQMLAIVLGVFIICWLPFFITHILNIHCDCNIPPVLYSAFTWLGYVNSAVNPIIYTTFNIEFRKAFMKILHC
Method in brief: (§1)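 Rat striatal membranes (0.05 mg/mL protein) in Tris-HCl with BSA 2 mg/mL, NaCl, cinanserin 10⁻⁶ M and compound. [3H]spiperone (final 0.05 nM) added after 5 min, incubation continued 40 min. Nonspecific binding from 10⁻⁶ M sulpiride. Filtration and scintillation counting.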

[4] = target: T3, 5-hydroxytryptamine receptor 1A (Rattus norvegicus, UniProt P19327); assay: Binding constant against 5-hydroxytryptamine 1A receptor (in vivo); details: in the assay text read “(in vitro)” for “(in vivo)”
T3 sequence (P19327 whole entry): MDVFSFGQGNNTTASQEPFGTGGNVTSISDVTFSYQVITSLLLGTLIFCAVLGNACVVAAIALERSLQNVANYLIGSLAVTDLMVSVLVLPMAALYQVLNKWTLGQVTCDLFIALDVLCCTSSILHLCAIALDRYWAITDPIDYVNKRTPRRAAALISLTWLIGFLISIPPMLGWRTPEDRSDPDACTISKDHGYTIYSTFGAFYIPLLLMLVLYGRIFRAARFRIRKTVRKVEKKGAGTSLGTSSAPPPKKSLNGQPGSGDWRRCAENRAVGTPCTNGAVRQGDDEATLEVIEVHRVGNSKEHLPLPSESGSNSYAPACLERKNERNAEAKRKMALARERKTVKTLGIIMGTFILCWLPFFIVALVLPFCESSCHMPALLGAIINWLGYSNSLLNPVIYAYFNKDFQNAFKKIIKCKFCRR
Method in brief: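 Rat hippocampal membranes (1 mg/mL protein, Tris-HCl) preincubated 5 min at 37 °C with compound, then [3H]-8-OH-DPAT (final 1 nM) added for a further 10 min. Nonspecific binding from 10⁻⁵ M serotonin. Filtration through glass-fibre filters, two ice-cold buffer washes, scintillation counting of bound radioactivity.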

D(2) dopamine receptor [5] = target: T2, D(2) dopamine receptor; assay: Binding constant against dopamine receptor D2 […]; method in brief: as §1
Histamine H1 receptor = Histamine H1 receptor (Cavia porcellus, UniProt P31389); assay: Binding constant against histamine H1 receptor […]
Sequence of Histamine H1 receptor (P31389 whole entry): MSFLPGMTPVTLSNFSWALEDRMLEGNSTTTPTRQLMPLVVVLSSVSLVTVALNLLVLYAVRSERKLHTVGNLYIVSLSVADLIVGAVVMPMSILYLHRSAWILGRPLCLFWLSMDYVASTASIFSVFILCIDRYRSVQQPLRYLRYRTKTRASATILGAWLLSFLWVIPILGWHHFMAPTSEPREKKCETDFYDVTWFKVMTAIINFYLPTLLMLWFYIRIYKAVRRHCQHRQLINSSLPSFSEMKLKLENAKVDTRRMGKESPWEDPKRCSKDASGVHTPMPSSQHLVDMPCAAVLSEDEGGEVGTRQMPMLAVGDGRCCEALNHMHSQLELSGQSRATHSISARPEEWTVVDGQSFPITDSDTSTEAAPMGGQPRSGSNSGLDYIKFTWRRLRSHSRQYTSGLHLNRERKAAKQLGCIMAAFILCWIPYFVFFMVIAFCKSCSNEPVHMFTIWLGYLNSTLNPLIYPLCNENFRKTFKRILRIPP
Method in brief: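 Male guinea pig cerebellar membranes (0.35 mg/mL protein) in 50 mM sodium phosphate pH 7.5. Incubated 30 min at 25 °C with compound and [3H]mepyramine (final 0.7 nM). Nonspecific binding from 10⁻⁶ M promethazine. Filtration through glass-fibre filters and liquid scintillation counting.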

Mus musculus [6] = assay: The concentration required to induce head twich in mice when given po (in vivo); format: functional
Method in brief: (§2)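 Mice, 6 per dose, dosed sc 60 min or po 90 min before mescaline 50 mg/kg ip. Observed for 2 min starting 15 min after mescaline; head twitches scored as all-or-none.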

Mus musculus [7] = assay: The concentration required to induce head twich in mice when given sc (in vivo); format: functional; method in brief: as §2
Rattus norvegicus [8] = assay: The concentration required to induce head twich for 16 hours in rats when given po (in vivo); format: functional
Method in brief: (§3)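 Rats, 6 per dose, dosed sc or po, then given mescaline 20 mg/kg iv 1 h later (6 or 16 h later for duration of action). Head twitches counted for 15 min from injection. Fewer than 3 twitches counted as antagonism.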

Rattus norvegicus [9] = assay: The concentration required to induce head twich for 6 hours in rats when given po (in vivo); format: functional; method in brief: as §3
Rattus norvegicus [10] = assay: The concentration required to induce head twich for 6 hours in rats when given sc (in vivo); format: functional; method in brief: as §3
Rattus norvegicus [11] = assay: The concentration required to induce head twich for 1 hours in rats when given po (in vivo); format: functional; method in brief: as §3
Rattus norvegicus [12] = assay: The concentration required to induce head twich for 1 hours in rats when given sc (in vivo); format: functional; method in brief: as §3
Rattus norvegicus [13] = assay: The concentration required to induce head twich for 16 hours in rats when given sc (in vivo); format: functional; method in brief: as §3

Compound `O=S1(=O)c2cccc3cccc(c23)N1CCCCN1CCN(c2ccc(F)cc2)CC1` has an IC50 [1] of 3.7 nM, an IC50 [2] of 11 nM and an IC50 (D(2) dopamine receptor [3]) of 300 nM.
For `O=S1(=O)c2cccc3cccc(c23)N1CCCN1CCN(c2ccc(F)cc2)CC1` [FANANSERIN], the Ki [4] was 70 nM, the IC50 (D(2) dopamine receptor [3]) was over 1000 nM and the Ki (D(2) dopamine receptor [5]) was over 1000 nM. For the same compound, the Ki (Histamine H1 receptor) was 25 nM, the ED50 (Mus musculus [6]) was 0.43 mg/kg and the ED50 (Mus musculus [7]) was 0.16 mg/kg. For the same compound, the ED50 (Rattus norvegicus [8]) was 14.2 mg/kg, the ED50 (Rattus norvegicus [9]) was 2.38 mg/kg and the ED50 (Rattus norvegicus [10]) was 0.45 mg/kg. It also gave an ED50 (Rattus norvegicus [11]) of 0.99 mg/kg, an ED50 (Rattus norvegicus [12]) of 0.65 mg/kg and an ED50 (Rattus norvegicus [13]) of 5.91 mg/kg.
